Data taken from PubChem BioAssay.
Records with an inconclusive call do not appear.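 The calls were made as follows, unless noted: active = viability increase at or above a cutoff of the median across tested compounds plus 3 SD (cut at about 8.5% in these data, passing the limit was not always enough); inconclusive = some gains above the cutoff, reason not given; inactive = the rest.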 Non-standard residues stand in square brackets, D forms with d. Residues, ends and D or L forms follow the SMILES beside them. ξ: configuration not given here. *: point of attachment. Cbz = O=C(OCc1ccccc1)*; ξV = CC(C)C(N)C(=O)O; OtBu = CC(C)(C)O*

Legend:
[1] = S. cerevisiae growth inhibition in permissive medium (OD615), pilot counter-assay for S. cerevisiae lifespan shortening project, permissive growth control (AID 705;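 active = growth inhibition above 25% in both replicates, a cutoff set 3 SD above the mean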); conditions: OD615, 24 h, at 10 µM, hits give high values
In short: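 Test system: Saccharomyces cerevisiae strain carrying genetically modified DeaD replicative-lifespan system; buffer or medium: SC raffinose/galactose permissive medium; dosing: one dose 10 µM, DMSO 0.25% final; times: 24 h exposure, 30 °C; measured by: OD at 615 nm; read-out basis: growth inhibition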

[2] = S. cerevisiae growth inhibition in restrictive medium, OD615, pilot screen, restrictive growth control, yeast lifespan reduction project (AID 706;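 active = growth inhibition above a set limit, 3 SD over mean compound inhibition, in both replicates, cut at about 43% in these data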;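 also: modified DeaD lifespan yeast strain shifted to restrictive glucose medium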); conditions: OD615, 48 h, at 10 µM, hits give high values
In short: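 material = engineered S. cerevisiae DeaD strain | buffer or medium = glucose-based CSMM-D restrictive medium | dosing = one concentration, 10 µM final, 0.25% DMSO | schedule = 4 h pre-growth plus 48 h compound exposure, 30 °C | detection = OD615 absorbance reading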

[3] = doxorubicin toxicity protection in MRP-1 cells – H69AR cells, CellTiter-Glo, duplicate, MRP-1 activator project, pilot screen (AID 807); conditions: H69AR viability with doxorubicin, CellTiter-Glo luminescence; at 10 µM; hits give high values;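 also: compound pretreatment 18-22 h then 72 h combined with doxorubicin; 0% = doxorubicin alone and 100% = vehicle without doxorubicin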
[4] = viability of HCT116 without oncogenic beta-catenin – human colon tumor cells, pilot screen (AID 823;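 active = cell viability at or below a set limit in both duplicate runs, the limit being the all-compound median minus 4 SD, cut at about 23% in these data, passing the limit was not always enough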;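 also: 0% = wells killed by 20 µM Hyamine and 100% = untreated DMSO cell wells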); conditions: HCT116 beta-catenin knockout viability, CellTiter-Glo, 60 h; at 10 µM; hits give low values
[5] = viability of PTEN-null HCT116 cells – cell-based, HCT116 clonal line, CellTiter-Glo, pilot screen (AID 824;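 active = viability at or below 27.92% in each of two runs, the all-compound median minus 4 SD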;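 also: 0% = 20 µM Hyamine control and 100% = vehicle cell control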); conditions: HCT116 PTEN-deleted viability, 60 h, at 10 µM, hits give low values
[6] = RAM pathway blockade in budding yeast – dse1pr::URA3 reporter, 5-FOA selection, pilot screen (AID 869;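 active = inhibition over a set limit, the all-compound mean plus 3 SD, in both replicate runs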;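 also: 0% = DMSO wells with no growth and 100% = 10 µM 1-NA-PP1 with full growth; RAM network block rescues cells from 5-FOA so hits raise OD615 growth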); conditions: S. cerevisiae dse1pr::URA3 5-FOA growth, OD615, 2 d; at 10 µM; hits give high values; strain carries analog-sensitive mutant Cbk1 kinase
[7] = RAM signaling pathway blockade in yeast – S. cerevisiae, Pdr1DBD-CYC8 efflux-inhibited sensitized strain, primary screen (AID 1298;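 active = RAM network inhibition above 8.4% in each of two replicates, 3 SD over the compound average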;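 also: 0% = DMSO untreated cells without growth and 100% = 10 µM 1-NA-PP1 full growth; higher means more yeast growth rescued from 5-FOA killing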); conditions: S. cerevisiae cbk1-as DSE1-URA3 strain, 5-FOA growth OD615, 2 d; at 50 µM; hits give high values

c1cnc(N2CCSCC2)nc1
inactive: growth inhibition [1] 2.61% | growth inhibition [2] 2.42% | viability increase [3] -2.73% | viability [4] 104% | viability [5] 101% | inhibition [6] 0.69% | RAM network inhibition [7] 3.1%

CC1CCN(C(=O)CSc2nnc(Cc3cccn3C)n2-c2ccc(F)cc2)CC1
inactive: growth inhibition [1] -5.51% | growth inhibition [2] 10.6% | viability increase [3] -0.49% | viability [4] 88.7% | viability [5] 92% | inhibition [6] 1.79% | RAM network inhibition [7] 2.35%

O=C(O)CCNc1cc2ccccc2cc1C(=O)O
inactive: growth inhibition [1] -15.4% | growth inhibition [2] -3.88% | viability increase [3] -1.49% | viability [4] 97.3% | viability [5] 96.5% | inhibition [6] 1.59% | RAM network inhibition [7] -0.37%

N#Cc1ccccc1N=C1CCCN1Cc1ccccc1
inactive: growth inhibition [1] -3.08% | growth inhibition [2] 9.46% | viability increase [3] 0.25% | viability [4] 88.8% | viability [5] 95.2% | inhibition [6] 0.63% | RAM network inhibition [7] 4.48%

COc1ccc(N2CSC3=C(C#N)C(c4cc(OC)c(OC)cc4OC)CC(=O)N3C2)c(OC)c1 (configuration not stated)
inactive: growth inhibition [1] -2.5% | growth inhibition [2] 31.1% | viability increase [3] -5.15% | viability [4] 71.6% | viability [5] 76.7% | inhibition [6] 1.16% | RAM network inhibition [7] 2.63%

COc1ccccc1-c1c(C#N)c(SCC(=O)N2CCCC2)nc(C)c1C(N)=O
inactive: growth inhibition [1] -2.97% | growth inhibition [2] -7.78% | viability increase [3] -0.18% | viability [4] 101% | viability [5] 98.2% | inhibition [6] 1.73% | RAM network inhibition [7] 1.04%

Cc1onc(-c2ccccc2)c1C(=O)N1CCN(C/C=C/c2ccccc2)CC1
inactive: growth inhibition [1] -2.69% | growth inhibition [2] 5.24% | viability increase [3] -5.02% | viability [4] 78.9% | viability [5] 75.6% | inhibition [6] 2.72% | RAM network inhibition [7] 3.92%

CC(NC(=O)COc1ccccc1)C(c1ccccc1)N1CCN(C)CC1 (configuration not stated)
inactive: growth inhibition [1] -4.2% | growth inhibition [2] -7.49% | viability increase [3] -3.94% | viability [4] 97% | viability [5] 96.8% | inhibition [6] 1.02% | RAM network inhibition [7] 4.65%

COc1ccc(-c2noc(-c3cccc(OC)c3OC)n2)cc1OC
inactive: growth inhibition [1] -8.92% | growth inhibition [2] -10.4% | viability increase [3] -1.07% | viability [4] 102% | viability [5] 94.3% | inhibition [6] 2.87% | RAM network inhibition [7] 2.97%

O=C(CSc1nc2ccccc2[nH]1)Nc1ccc(F)cc1
inactive: growth inhibition [1] 3.95% | growth inhibition [2] 11.3% | viability increase [3] 0.83% | viability [4] 97.7% | viability [5] 90.2% | inhibition [6] 0.255% | RAM network inhibition [7] 5.07%

CCn1c(COc2cccc3cccnc23)nnc1SCC(=O)O
inactive: growth inhibition [1] -4.3% | growth inhibition [2] 8.66% | viability increase [3] -0.53% | viability [4] 95.5% | viability [5] 91.5% | inhibition [6] 2.12% | RAM network inhibition [7] 0.05%

CC(=O)C1=C(C)NC(SCC(N)=O)=C(C#N)C1c1cccnc1 (configuration not stated)
inactive: growth inhibition [1] 6.58% | growth inhibition [2] 20.8% | viability increase [3] 1.67% | viability [4] 104% | viability [5] 101% | inhibition [6] 1.12% | RAM network inhibition [7] 1.65%

CSc1nnc(Cn2c(=O)sc3ccccc32)n1CCc1ccccc1
inactive: growth inhibition [1] 3.19% | growth inhibition [2] 9.71% | viability increase [3] -1.75% | viability [4] 92.2% | viability [5] 83.3% | inhibition [6] 2.35% | RAM network inhibition [7] 6.93%

O=C(c1ccc(F)cc1)c1cn[nH]c1-c1ccccc1O
inactive: growth inhibition [1] -15.3% | growth inhibition [2] -15.9% | viability increase [3] -1.5% | viability [4] 99.5% | viability [5] 94.9% | inhibition [6] 2.42% | RAM network inhibition [7] 4.4%

CCOc1ccc(-n2c(SCC(=O)Nc3nccs3)nc3c(c2=O)SCC3)cc1
inactive: growth inhibition [1] -7.92% | growth inhibition [2] -5.48% | viability increase [3] -0.41% | viability [4] 104% | viability [5] 98.3% | inhibition [6] 3.15% | RAM network inhibition [7] 4.65%

NC(=O)CSc1nnc(Cn2c(=O)sc3ccccc32)n1-c1ccccc1
inactive: growth inhibition [1] -6.81% | growth inhibition [2] -0.84% | viability increase [3] -0.83% | viability [4] 98.5% | viability [5] 96.8% | inhibition [6] 2.02% | RAM network inhibition [7] 2.47%

O=C(NC1CCCCC1)N1CCC(n2c(=O)[nH]c3ccccc32)CC1
inactive: growth inhibition [1] -8.88% | growth inhibition [2] -10.8% | viability increase [3] 1.07% | viability [4] 91.1% | viability [5] 89.6% | inhibition [6] 2.25% | RAM network inhibition [7] 5.7%

COc1ccc(NC(=O)C(c2ccccc2)N(C)C(=O)c2cnccn2)cc1 (configuration not stated)
inactive: growth inhibition [1] -4.62% | growth inhibition [2] -12.6% | viability increase [3] -1.52% | viability [4] 99.2% | viability [5] 90.8% | inhibition [6] 0.88% | RAM network inhibition [7] 0.05%

CCCCC1CCC(c2nc(-c3cccnc3)no2)CC1 (configuration not stated)
inactive: growth inhibition [1] -7.54% | growth inhibition [2] 9.22% | viability increase [3] -0.18% | viability [4] 93.5% | viability [5] 88% | inhibition [6] -1.52% | RAM network inhibition [7] -1.92%

CC(=O)c1ccc(OCC(O)CN2CCN(Cc3ccccc3)CC2)cc1 (configuration not stated)
inactive: growth inhibition [1] -6.49% | growth inhibition [2] 4.36% | viability increase [3] -1.36% | viability [4] 101% | viability [5] 92.1% | inhibition [6] -0.305% | RAM network inhibition [7] 0.94%

NS(=O)(=O)c1ccc(CCNC(=O)NC2(C(F)(F)F)Oc3ccccc3O2)cc1
inactive: growth inhibition [1] -2.1% | growth inhibition [2] -6.81% | viability increase [3] -6.42% | viability [4] 63.4% | viability [5] 80.3% | inhibition [6] 0.12% | RAM network inhibition [7] 3.68%

CCOc1ccccc1NC(=O)c1c(NC(=O)CNCc2ccco2)sc2c1CCC2
inactive: growth inhibition [1] 7.42% | growth inhibition [2] -15.1% | viability increase [3] -6.75% | viability [4] 76.7% | viability [5] 55.5% | inhibition [6] 1.43% | RAM network inhibition [7] 8.57%

CCOc1ccccc1N1CCN(C(=O)c2cc(C)oc2C)CC1
inactive: growth inhibition [1] -10.5% | growth inhibition [2] -5.64% | viability increase [3] -3.37% | viability [4] 89.2% | viability [5] 93.9% | inhibition [6] 0.04% | RAM network inhibition [7] 0.7%

O=C(NCc1cccnc1)NC1(c2ccccc2)CC1
inactive: growth inhibition [1] -2.17% | growth inhibition [2] -17.7% | viability increase [3] 0.15% | viability [4] 106% | viability [5] 100% | inhibition [6] 0.49% | RAM network inhibition [7] 0.4%

COc1ccc(OC)c(CCNC(=O)C2CCN(c3nnc(-n4cccc4)s3)CC2)c1
inactive: growth inhibition [1] -7.79% | growth inhibition [2] -20.5% | viability increase [3] -4.48% | viability [4] 85.2% | viability [5] 81.9% | inhibition [6] 4.26% | RAM network inhibition [7] 7.35%

COc1ccc2occ(C(=O)c3ccc(N=C(C)N(C)C)cc3)c2c1
inactive: growth inhibition [1] -7.86% | growth inhibition [2] -16.5% | viability increase [3] -1.53% | viability [4] 58.4% | viability [5] 70.1% | inhibition [6] 1.21% | RAM network inhibition [7] 0.89%

COc1ccc(C2C(C(=O)N3CCCCC3)CCC(=O)N2c2cc(OC)c(OC)c(OC)c2)cc1 (configuration not stated)
inactive: growth inhibition [1] -15% | growth inhibition [2] -5.94% | viability increase [3] -7.12% | viability [4] 100% | viability [5] 89% | inhibition [6] 0.98% | RAM network inhibition [7] 5.22%

Cc1cc2ccccc2n1CCNC(=O)COc1ccccc1
inactive: growth inhibition [1] -3.44% | growth inhibition [2] 11.8% | viability increase [3] -0.8% | viability [4] 99.2% | viability [5] 94.2% | inhibition [6] 2.31% | RAM network inhibition [7] 8.38%

Cc1nn(C)c(C)c1N=Cc1c(O)ccc2ccccc12
inactive: growth inhibition [1] -25.2% | growth inhibition [2] -28.4% | viability increase [3] -1.72% | viability [4] 105% | viability [5] 92.1% | inhibition [6] -0.015% | RAM network inhibition [7] -0.32%

CC(=O)C1=C(C)NC(SCC(=O)c2ccccc2)=C(C#N)C1c1ccco1 (configuration not stated)
inactive: growth inhibition [1] -3.25% | growth inhibition [2] 21.2% | viability increase [3] -6.35% | viability [4] 55% | viability [5] 56% | inhibition [6] 1.5% | RAM network inhibition [7] 3.37%

CC1CCN(C(=O)CNC(=O)Cn2ccc3ccccc3c2=O)CC1
inactive: growth inhibition [1] -9.29% | growth inhibition [2] -0.685% | viability increase [3] -1.73% | viability [4] 98.2% | viability [5] 94.1% | inhibition [6] 0.755% | RAM network inhibition [7] 1.67%

CCCSc1nc2c(c(=O)n1CC)SC(C)C2 (configuration not stated)
inactive: growth inhibition [1] -2.71% | growth inhibition [2] -13% | viability increase [3] -2.02% | viability [4] 105% | viability [5] 88.5% | inhibition [6] 1.4% | RAM network inhibition [7] 2.48%

O=C(CCn1c(=O)sc2ccccc21)NCCN1CCOCC1
inactive: growth inhibition [1] -3.08% | growth inhibition [2] -14.8% | viability increase [3] -1.01% | viability [4] 101% | viability [5] 106% | inhibition [6] 1.49% | RAM network inhibition [7] 1.56%

CC1CCC(NC(=O)CC2Oc3ccccc3NC2=O)CC1 (configuration not stated)
inactive: growth inhibition [1] 6.36% | growth inhibition [2] 2.4% | viability increase [3] -0.98% | viability [4] 98.8% | viability [5] 97.8% | inhibition [6] 2.69% | RAM network inhibition [7] 5.77%

CC(C)C(NC(=O)OCc1ccccc1)C(=O)NCC(=O)OC(C)(C)C (configuration not stated) (Cbz-[ξV]-Gly-OtBu)
inactive: growth inhibition [1] -5.84% | growth inhibition [2] -2.87% | viability increase [3] 0.2% | viability [4] 96.6% | viability [5] 95.2% | inhibition [6] 1.82% | RAM network inhibition [7] 3.16%

N#CCCN(CCC#N)C(=O)c1ccc(Cl)cc1
inactive: growth inhibition [1] -2.15% | growth inhibition [2] -11.1% | viability increase [3] -1.59% | viability [4] 92.7% | viability [5] 93.2% | inhibition [6] 1.3% | RAM network inhibition [7] 3.78%
